Test results taken from article PMC6785838 (Journal of peptide science : an official publication of the …, 2019).

Key:
[1] = Stability test of Sec-containing peptides in oxygenated buffer; format: physicochemical; conditions: for β-syn elimination: dehydroalanine-containing peptide (species D) by MS: 96 h in oxygenated KP buffer pH 8.0, 25 °C, positive ESI-MS, linear ion trap; for Deselenization seen as red selenium precipitate / color change: peptide 1 mM in oxygenated KP buffer pH 8.0, 96 h, visual inspection
Procedure, shortened: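 Test peptides incubated in oxygenated KP buffer, pH 8.0, at 25 °C. Aliquots taken at 24, 48 and 96 h and centrifuged to pellet precipitated selenium. For MS, samples from time zero and 96 h were infused through a guard column at 10 μL/min into 100 μL/min 50/50 water/acetonitrile with 0.1% formic acid, using positive ESI and a linear ion trap scan over m/z 200–1800. Tubes with 1 mM peptide were photographed.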

[2] = cited from earlier work

| β-syn elimination: dehydroalanine-containing peptide (species D) by MS [1] | Deselenization seen as red selenium precipitate / color change [1] | Molecule | Water solubility [2] |
| --- | --- | --- | --- |
| β-syn elimination occurred | red precipitate clearly forms | H-Sec-Gly-Thr-Thr-Val-Arg-Asp-Tyr-Thr-Gln-OH [peptide 12] |  |
|  |  | O=c1c2ccccc2[se]n1-c1ccccc1 [ebselen, 2-phenyl-1,2-benzisoselenazol-3(2H)-one] | not water soluble |
| absent | no color change was observed | H-(αMe)Sec-Gly-Thr-Thr-Val-Arg-Asp-Tyr-Thr-Gln-OH [peptide 11] |  |
